High-throughput results: PubChem BioAssay, several laboratories
An excerpt weighted towards active compounds, which were near 2.4% of everything screened.
MIN6 prolif = MIN6 beta-cell proliferation induction; proliferation, % at 10 µM; MIN6 cells proliferation, ATPlite luminescence, 48 h; cells starved in 0.2% serum; 100% = growth in 10% serum; 0.29% of 330,000 active; AID 2380;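 active means compounds whose signal lies at least 3.5 SD above the mean of all wells on their plate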;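 further: 0% = DMSO-treated cells in low-serum medium and 100% = 10% serum control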
SENP1 inh = inhibitors of human SENP1 SUMO protease catalytic domain | Q9P0U3 | recombinant SENP1 catalytic domain, CyPet-SUMO1-YPet FRET cleavage | inhibition, % at 10 µM | 0.21% of 360,000 active | AID 624204;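 active means inhibition at least 30% at 10 µM, raw YFP signal under a set limit, fluorescence ratio 0.5 to 1.5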;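 further: 0% = enzyme with DMSO and 100% = no enzyme wells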
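Assay system – human recombinant His6-tagged SENP1 catalytic domain enzyme · Input – SENP1 enzyme, 20 pM final · Buffer or medium – Tris pH 8 buffer plus EDTA, NaCl, BME, BSA, NP40, catalase · Schedule – 50 min reaction at room temperature · Technique – FRET read of cyan and yellow fluorescence · Control set – no-enzyme wells low, DMSO-plus-enzyme wells high control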
NRP1-CendR mod = modulators of CendR peptide binding to human neuropilin-1 | O14786 | FAM-RPARPAR peptide binding to NRP-1, fluorescence polarization | inhibition, % at 25 µM | 0.85% of 360,000 active | AID 602438;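 active means inhibition or corrected inhibition above about 18%, plus a signal ratio from 0.5 to 1.5, limit read from the data, passing the limit was not always enough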
DAGLB inh = blocks human DAGLB lipase activity. Q8NCG7. HEK293T DAGLB membrane lysate, EnzChek fluorogenic substrate. inhibition, % at 5.17 µM. AID 504411. 0.059% of 340,000 active; in the data active means inhibition above about 34%;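 further: 0% = enzyme with vehicle and 100% = wells lacking enzyme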
Target sequence (Q8NCG7 whole entry, looked up): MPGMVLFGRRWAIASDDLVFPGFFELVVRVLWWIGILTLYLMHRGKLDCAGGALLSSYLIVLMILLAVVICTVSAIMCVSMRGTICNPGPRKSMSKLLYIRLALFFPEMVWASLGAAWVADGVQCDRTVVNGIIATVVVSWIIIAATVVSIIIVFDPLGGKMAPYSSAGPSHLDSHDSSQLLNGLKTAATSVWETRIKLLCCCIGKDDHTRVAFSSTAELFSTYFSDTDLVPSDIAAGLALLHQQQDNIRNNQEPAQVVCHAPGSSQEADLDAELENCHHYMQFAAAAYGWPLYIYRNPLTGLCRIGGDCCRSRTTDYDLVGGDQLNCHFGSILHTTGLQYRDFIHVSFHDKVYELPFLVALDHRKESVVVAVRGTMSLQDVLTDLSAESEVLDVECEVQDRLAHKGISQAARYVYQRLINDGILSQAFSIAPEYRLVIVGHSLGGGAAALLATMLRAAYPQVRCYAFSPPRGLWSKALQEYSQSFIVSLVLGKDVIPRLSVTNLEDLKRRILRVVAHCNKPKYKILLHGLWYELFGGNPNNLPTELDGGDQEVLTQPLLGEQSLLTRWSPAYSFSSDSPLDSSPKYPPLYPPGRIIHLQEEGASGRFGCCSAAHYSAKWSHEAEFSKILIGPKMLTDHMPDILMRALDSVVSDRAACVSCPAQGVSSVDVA
MT1-MMP act inh = MT1-MMP (human) activation inhibition. P50281. HT1080 RFP-PRO-GFP cells, GFP/RFP ratio fluorescence, overnight; percent of plate control window, DMSO zero. GFP/RFP ratio change, % at 20 µM. 0.061% of 360,000 active;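 active means GFP/RFP ratio change of at least 30% with cell ATP level not reduced by more than half and red fluorescence within 50% of control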
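Assay system: RFP-PRO-GFP reporter HT1080 cells; read-out basis: GFP/RFP fluorescence ratio; benchmarks: DMSO wells and RFP-L50D-GFP cells; doses: 20 µM single dose, 1% DMSO; schedule: overnight cell settling, then overnight compound exposure, 37 °C, 5% CO2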
Myeloid diff 2 = compounds promoting myeloid differentiation | ER-HoxA9 myeloid progenitors, lysozyme-GFP differentiation, flow cytometry | calls only at 10 µM | 1% of 360,000 active | AID 624256;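 active means normalized GFP-positive differentiation at or above the plate's own cutoff, the solvent-only control mean plus 3 SD; inconclusive means no clear call, values can overlap the other calls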;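 further: cells exposed to compound for four days before flow analysis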
The depositor's hits bear a star; i = inactive; ? = inconclusive; . = not tested or not shown; + = active, no number.

SMILES | MIN6 prolif | SENP1 inh | NRP1-CendR mod | DAGLB inh | MT1-MMP act inh | Myeloid diff 2
O=C(Cn1c(NCCCO)nc2ccccc21)c1ccc(Cl)cc1 | -3 | 4 | 4 | -3 | -7 | i
CN(CCOc1ccc(Cl)cc1)c1ccc(S(=O)(=O)N2CCCCC2)cn1 | -4 | -1 | 19* | -12 | -3 | i
CCCCc1ccc(-c2csc(/C(C#N)=C/c3ccco3)n2)cc1 | -4 | -77 | -3 | -8 | 0 | +
O=C(O)C1CCN(C(=O)c2ccc(Cl)cc2)CC1 | -1 | 0 | 25* | 2 | 2 | i
COc1cc2c(cc1OC)-c1c(OC)c(OC)cc3ccnc(c13)C2=O | -7 | 60* | 4 | 1 | 14 | ?
c1ccc(-n2ncc3c(NCc4ccco4)ncnc32)cc1 | -1 | -2 | 2 | -2 | -1 | i
Cc1ccc(F)cc1C(=O)N1CCCC(C)(C(=O)NS(=O)(=O)C2CC2)C1 (stereo unspecified) | . | 0 | 4 | . | 2 | i
Oc1ccc(CNc2ccc(F)cc2)c2cccnc12 | -4 | 0 | -9 | 1 | -3 | +
c1ccc(-c2noc(-c3ccncc3)n2)nc1 | -3 | -2 | 8 | 0 | 3 | i
O=C(COC(=O)C1=COCCO1)Nc1ccc(OC(F)F)cc1 | -2 | 1 | 27* | -1 | 2 | i
Cc1cc(C)cc(NC(=O)Cn2nnc3ccccc3c2=O)c1 | 0 | 0 | 17 | -3 | 2 | i
CN1CCS/C1=C/C=C1\SC(=S)N(CC(=O)O)C1=O | -2 | 66* | 134 | -27 | -95 | i
Cc1cccc(NCc2ccccc2O)c1C | -1 | -1 | 42* | -3 | -1 | i
COc1ccccc1-c1sc2ccccc2c1-c1ccc(OCCN2CCCCC2)cc1 | . | 3 | -1 | 2 | -7 | i
COc1ccc(NC(=O)CN2c3cccc4cccc(c34)S2(=O)=O)cc1 | -3 | -1 | 6 | 1 | 1 | i
O=C(CCl)N1c2ccccc2CCc2ccccc21 | -5 | 1 | 9 | 3 | -3 | +
O=C1CSC(c2cn(-c3ccccc3)nc2-c2ccccc2)N1Cc1ccco1 (stereo unspecified) | -5 | -1 | -1 | 2 | -4 | i
COc1cc2ccccc2cc1C(=O)O | -1 | 4 | 3 | 2 | 2 | i
CCc1n[nH]c(=S)n1/N=C/c1cc(OC)cc([N+](=O)[O-])c1O | 2 | 6 | 47* | 9 | -1 | i
Cc1ccc(SCC(=O)Nc2ccc3c(c2)C(=O)N(C)C3=O)cc1 | -6 | 2 | 3 | -1 | -1 | i
Cc1ccc(NC(=O)c2ccc(Cl)c(S(=O)(=O)N3CCCC3)c2)nc1 | 3 | 2 | -12 | -2 | -2 | i
Cc1cnc(C(=O)N(c2ccc(N3CCOCC3)cc2)C2C(=O)Nc3ccccc3N=C2c2ccc3c(c2)OCO3)cn1 (stereo unspecified) | . | -2 | 5 | . | 1 | i
Cc1cccc(NC(=O)/C(C#N)=C/c2ccc(F)cc2)n1 | -3 | -2 | 2 | 1 | -2 | i
CC(C(=O)N1CCN(c2ccc(Cl)cc2)CC1)c1ncc(C(F)(F)F)cc1Cl (stereo unspecified) | -5 | 5 | 47* | -8 | . | i
COc1cc(NS(=O)(=O)c2cn(C)cn2)cc(OC)c1OC | 0 | 3 | 8 | 2 | 2 | i
SMILES | MIN6 prolif | SENP1 inh | NRP1-CendR mod | DAGLB inh | MT1-MMP act inh | Myeloid diff 2
CCC(C)c1ccc(NC(=O)CN(C)CC(=O)Nc2cccc(OC)c2)cc1 (stereo unspecified) | -3 | 4 | 5 | 3 | -2 | i
CC(C)n1c(NCc2ccc(N(C)C)cc2)nc2ccccc21 | 2 | -5 | 29* | 2 | 3 | i
c1cc2nc(C34CC5CC(CC(C5)C3)C4)[nH]c2cn1 | -2 | 2 | -2 | 1 | -2 | +
CCCCc1ccc(NC(=O)Nc2cnccn2)cc1 | -3 | 0 | 11 | 1 | -3 | +
COc1cc2c(cc1OCc1ccccc1)/C(=C/C(=O)OCc1ccccc1)OC2 | . | -1 | -15 | . | -3 | i
Cc1nc(Cc2nnc(SCC(=O)N3CCN(c4ccc(O)cc4)CC3)o2)cs1 | -5 | 0 | -12 | 0 | -1 | +
CC1(NC(=O)CCc2ccccc2)CCN(CCCc2ccccc2)C1=O (stereo unspecified) | 0 | 1 | 6 | 0 | 2 | i
CCN(CC)c1ccc2cc(-c3nnc(-c4ccncc4)o3)c(=O)oc2c1 | . | -26 | 132 | -77 | -291 | +
COc1cc(-c2nccc3cc4c(cc23)OCO4)cc(OC)c1OC | . | -2 | -5 | -2 | -6 | ?
COc1ccc(O)c(C2=Nc3ccccc3N=C(c3ccccc3)C2)c1 | -6 | 16 | -14 | -4 | 6 | i
Fc1cccc(CSc2ncnc3c2ncn3C2CCCCO2)c1 (stereo unspecified) | . | -5 | 8 | -5 | 4 | i
O=C1C=C(N2CCCCC2)c2ccccc2C1=O | -7 | -1 | 9 | . | -4 | .
Cc1cccc(CSc2nc3nc(C)cc(C)n3n2)c1 | -4 | 0 | -3 | -1 | -4 | +
CCCOc1cccc(-c2nn(-c3ccccc3)cc2/C=C(\C#N)C(=O)NCCCn2ccnc2)c1 | 0 | -44 | -96 | -3 | -17 | +
O=C(c1ccc(CS(=O)c2cccc(Cl)c2)o1)N1CCN(C2CCCCC2)CC1 (stereo unspecified) | 2 | 1 | 4 | 0 | -1 | i
Cc1ccc(NC2CCCN(C(=O)c3ccnc(Cl)c3)C2)cc1C (stereo unspecified) | 4 | -2 | -3 | 1 | -3 | i
Cc1ccc(-c2nc3cc(NC(=O)C(C)C)ccc3o2)cc1 | -1 | 0 | -1 | -3 | 11 | +
CC(C)N(CCCNC(=O)Cn1ncc2c([nH]c3ccccc32)c1=O)Cc1ccccc1 | 0 | -2 | 26* | 5 | 4 | i
O=C1CCC(=O)N1c1ccccc1 | -1 | -3 | 8 | 0 | -1 | i
CCOC(=O)c1ccc2c(c1)nc(SCc1cn3ccsc3n1)n2CC | -1 | 0 | -4 | 1 | 5 | .
